From ChEMBL document CHEMBL1128561, “Inhibition of uridine phosphorylase: synthesis and structure-activity relationships of aryl-substituted 5-benzyluracils and 1-[(2-hydroxyethoxy)methyl]-5-benzyluracils” (J Med Chem, 1995)

Columns and labels:
[1] = target: T1, Uridine phosphorylase 1 (Mus musculus, UniProt P52624); assay: Inhibition of uridine phosphorylase (UrdPase) from murine liver.
Summary of the method: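 Murine liver UrdPase; uridine converted to uracil over 30 min at 37 °C, with enzyme set to give 10% conversion uninhibited. Stopped by 1 min at 100 °C. Uridine and uracil separated by TLC (chloroform:methanol:acetic acid 90:5:5).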

[2] = target: T1, Uridine phosphorylase 1; assay: The compound was tested for inhibition of uridine phosphorylase (UrdPase) from murine liver Value refers to activity for apparent Ki value
[3] = target: Uridine phosphorylase 1 (Mus musculus) (UniProt P52624); assay: The compound was tested for inhibition of uridine phosphorylase (UrdPase) from murine liver at 5 uM of concentration
Uridine phosphorylase 1 (Mus musculus), sequence (P52624 whole entry, looked up): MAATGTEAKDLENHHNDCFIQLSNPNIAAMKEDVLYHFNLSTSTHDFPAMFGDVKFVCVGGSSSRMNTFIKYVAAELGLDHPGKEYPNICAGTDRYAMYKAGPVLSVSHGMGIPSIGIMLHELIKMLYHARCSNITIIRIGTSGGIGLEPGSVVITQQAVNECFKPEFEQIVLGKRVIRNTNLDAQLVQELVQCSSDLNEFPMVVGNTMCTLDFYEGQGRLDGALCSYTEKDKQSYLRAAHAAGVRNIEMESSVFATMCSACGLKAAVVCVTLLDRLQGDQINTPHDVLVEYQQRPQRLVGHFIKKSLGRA

[4] = target: Uridine phosphorylase 1 (Mus musculus) (UniProt P52624); assay: The compound was tested for inhibition of uridine phosphorylase (UrdPase) from murine liver at 10 uM of concentration

T1 sequence (P52624 whole entry): as the sequence (P52624 whole entry, looked up) above

Compound | IC50 [1] [µM] | further results
CCCOc1cccc(Cc2cn(COCCO)c(=O)[nH]c2=O)c1 | 0.047 | 
O=c1[nH]cc(Cc2cccc(OCCCC(F)(F)F)c2)c(=O)[nH]1 | 13 | 
COc1cccc(Cc2cn(COCCO)c(=O)[nH]c2=O)c1 |  | Ki [2]: 1.86 µM
Oc1ncc(Cc2cccc(OCc3ccccc3)c2)c(O)n1 |  | inhibition [3]: 15%
O=c1[nH]cc(Cc2ccc3c(c2)OCO3)c(=O)[nH]1 | 13.6 | 
COc1ccc(Cc2c[nH]c(=O)[nH]c2=O)cc1OC | 129 | 
O=c1[nH]cc(Cc2ccc([N+](=O)[O-])cc2)c(=O)[nH]1 | 5.9 | 
Oc1ncc(Cc2ccc(C(F)(F)F)cc2)c(O)n1 |  | inhibition [4]: 16%
COc1ccc(Cc2cnc(O)nc2O)cc1 | 66.5 | 
